For series [1], the target named is T1, Protein deacetylase HDAC6 (Homo sapiens) (UniProt Q9UBN7).
T1 sequence (whole entry): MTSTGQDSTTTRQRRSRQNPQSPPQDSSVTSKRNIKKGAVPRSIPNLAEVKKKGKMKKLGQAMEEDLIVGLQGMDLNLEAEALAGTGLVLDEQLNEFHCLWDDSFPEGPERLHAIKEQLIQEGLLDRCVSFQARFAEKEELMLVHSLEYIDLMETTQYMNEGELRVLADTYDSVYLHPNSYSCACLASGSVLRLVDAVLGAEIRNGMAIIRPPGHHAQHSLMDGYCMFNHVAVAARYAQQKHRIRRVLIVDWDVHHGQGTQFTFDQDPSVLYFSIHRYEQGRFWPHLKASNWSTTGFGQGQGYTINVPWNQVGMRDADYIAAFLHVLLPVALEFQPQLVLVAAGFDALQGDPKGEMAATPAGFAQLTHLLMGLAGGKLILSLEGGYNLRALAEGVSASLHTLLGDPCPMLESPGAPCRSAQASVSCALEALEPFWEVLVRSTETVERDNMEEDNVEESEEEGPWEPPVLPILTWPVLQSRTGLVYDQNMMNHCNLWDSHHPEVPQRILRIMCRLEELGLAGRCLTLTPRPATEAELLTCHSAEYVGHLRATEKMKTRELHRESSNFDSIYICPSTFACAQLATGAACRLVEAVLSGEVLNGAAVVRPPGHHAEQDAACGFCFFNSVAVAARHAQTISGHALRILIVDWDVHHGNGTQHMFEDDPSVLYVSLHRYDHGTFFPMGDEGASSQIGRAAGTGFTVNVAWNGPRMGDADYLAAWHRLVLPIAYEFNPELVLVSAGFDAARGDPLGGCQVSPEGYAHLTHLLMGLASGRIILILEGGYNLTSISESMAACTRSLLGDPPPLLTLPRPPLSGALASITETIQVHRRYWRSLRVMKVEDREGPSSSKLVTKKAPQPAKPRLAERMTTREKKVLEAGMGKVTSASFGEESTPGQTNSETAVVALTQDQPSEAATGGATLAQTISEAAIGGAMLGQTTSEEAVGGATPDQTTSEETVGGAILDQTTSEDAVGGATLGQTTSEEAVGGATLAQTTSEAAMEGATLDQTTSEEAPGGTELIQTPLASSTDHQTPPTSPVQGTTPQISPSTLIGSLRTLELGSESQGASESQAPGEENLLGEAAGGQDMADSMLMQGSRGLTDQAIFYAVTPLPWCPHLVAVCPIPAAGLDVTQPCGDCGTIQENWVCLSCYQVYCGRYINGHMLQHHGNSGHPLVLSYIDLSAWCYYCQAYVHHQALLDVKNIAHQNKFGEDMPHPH
As to conditions: Sf9, dose 100.0 nM, time 40.0 min.

Series [2] concerns MGC-803. Nature of the series: Induction of apoptosis in human MGC803 cells assessed as late apoptotic cells at 8 uM measured after 48 hrs by Annexin-V FITC/PI staining based flow cytometry (reference value: 2.74%). Format: functional.
Series [3] is described as follows: Acute toxicity in C57BL/6 mouse assessed as change in body weight at 2 g/kg, po administered via gavage measured up to 14 days. Format: organism-based. The conditions noted are these: in vivo, 2000 mg/kg, 336 h, time <=14 day. An outline of the steps: (§1)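 Mice aged 8-10 weeks, 20 females and 20 males, split into two groups: vehicle control (0.5% CMC-Na) or a single oral gavage dose of 2000 mg/kg. Animals were fed and observed normally for 14 days, recording body weight, mortality and behaviour. Heart, liver, spleen, lung and kidney sections were then fixed, embedded and H&E stained.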

For series [4], the system named is MGC-803. Nature of the series: Induction of apoptosis in human MGC803 cells assessed as increase in caspase-9 expression after 48 hrs by Western blotting analysis. Format: functional, cell-based. As to conditions: dose 2-8 µM. An outline of the steps: (§2)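 MGC803 cells treated for 48 h, then lysed (0.1% SDS, 150 mM NaCl, 25 mM Tris-HCl, 1% deoxycholate, 1% NP-40, 1% PMSF). Protein quantified by BCA and resolved on 8–10% SDS-PAGE onto PVDF. Blocked in 5% milk, primary antibodies overnight at 4 °C, HRP secondary, ECL. GAPDH, total α-tubulin and H3 as references. Mean ± SD of three experiments.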

Series [5] is described as follows: Acute toxicity in C57BL/6 mouse assessed as lung tissue damage at 2 g/kg, po administered via gavage measured up to 14 days by HE staining based assay. Format: organism-based. As to conditions: in vivo, 2000 mg/kg, 336 h, time <=14 day. An outline of the steps: as §1
Series [6] relates to MGC-803. In words: Induction of apoptosis in human MGC803 cells assessed as downregulation of Bcl2 expression after 48 hrs by Western blotting analysis. The conditions noted are these: dose 2-8 µM. Format: functional, cell-based. An outline of the steps: as §2
On the technique in general: In western blotting, separated proteins are transferred to a membrane and probed.

For series [7], the system named is MGC-803. Nature of the series: Induction of apoptosis in human MGC803 cells assessed as necrotic cells at 4 uM measured after 48 hrs by Annexin-V FITC/PI staining based flow cytometry (reference value: 4.74%). Format: functional. A general note: A flow cytometer gives signals particle by particle.
Series [8] can be described thus: Acute toxicity in C57BL/6 mouse assessed as kidney tissue damage at 2 g/kg, po administered via gavage measured up to 14 days by HE staining based assay. Format: organism-based. The conditions noted are these: in vivo, 2000 mg/kg, 336 h, time <=14 day. An outline of the steps: as §1
For series [9], the system named is MGC-803. Nature of the series: Induction of apoptosis in human MGC803 cells assessed as viable cells at 8 uM measured after 48 hrs by Annexin-V FITC/PI staining based flow cytometry (reference value: 92.33%). Format: functional. The conditions noted are these: read-out: Activity.
In series [10] the target is T1, Protein deacetylase HDAC6 (Homo sapiens). Nature of the series: Binding affinity to HDAC6 in human MGC803 cells assessed as increase in thermal stability at 4 uM after 6 hrs by CETSA. Format: cell-based. The conditions noted are these: MGC-803. An outline of the steps: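 MGC803 grown 24 h in 6-well plates, then exposed to DMSO or 4 µM compound for 6 h. Cells resuspended in ice-cold PBS and split into 6 tubes. Lysed by repeated freeze-thaw, heated 3 min across a 44 to 54 °C gradient. Soluble HDAC6 in the supernatant read by Western blot.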

Series [11] has as its target T2, Protein deacetylase HDAC6 (Homo sapiens, UniProt Q9UBN7).
T2 sequence (Q9UBN7 whole entry): T1 sequence (whole entry)
Nature of the series: Inhibition of recombinant full length human HDAC6 expressed in baculovirus infected Sf9 cells using Z-(Ac)-Lys-AMC as substrate incubated for 40 mins by fluorescence based assay.

In series [12] the target is T3, Histone deacetylase 1 (Homo sapiens, UniProt Q13547). As to conditions: dose 100.0 nM, time 40.0 min.
Series [13] is described as follows: Acute toxicity in C57BL/6 mouse assessed as heart tissue damage at 2 g/kg, po administered via gavage measured up to 14 days by HE staining based assay. Format: organism-based. The conditions noted are these: in vivo, 2000 mg/kg, 336 h, time <=14 day. An outline of the steps:
as §1

Series [14] has as its system MGC-803. Nature of the series: Induction of apoptosis in human MGC803 cells assessed as necrotic cells at 8 uM measured after 48 hrs by Annexin-V FITC/PI staining based flow cytometry (reference value: 4.74%). Format: functional.
Series [15] deals with MGC-803. Nature of the series: Induction of apoptosis in human MGC803 cells assessed as late apoptotic cells at 4 uM measured after 48 hrs by Annexin-V FITC/PI staining based flow cytometry (reference value: 2.74%). Format: functional.
Series [16] relates to MGC-803. Nature of the series: Antiproliferative activity against human MGC803 cells incubated for 72 hrs by MTT assay. Format: functional, cell-based. As to conditions: MGC-803, 72 h. For orientation: Tetrazolium dyes change colour on reduction, which living cells bring about.
Series [17] concerns the target T3, Histone deacetylase 1. Nature of the series: Inhibition of recombinant human HDAC1 using Z-(Ac)-Lys-AMC as substrate incubated for 40 mins by fluorescence based assay.
A short description of series [18]: Acute toxicity in C57BL/6 mouse assessed as mortality at 2 g/kg, po administered via gavage measured up to 14 days. Format: organism-based. As to conditions: in vivo, 2000 mg/kg, 336 h, time <=14 day. An outline of the steps:
as §1

The term inhibition denotes the change of the read-out against control, counted positive when it falls. Low readings indicate little suppression, high ones strong suppression. By IC50 is commonly meant the midpoint of a concentration-inhibition curve.

Active and inactive are the calls of the source. No cut-off for these calls is given here.

T3 sequence (Q13547 whole entry): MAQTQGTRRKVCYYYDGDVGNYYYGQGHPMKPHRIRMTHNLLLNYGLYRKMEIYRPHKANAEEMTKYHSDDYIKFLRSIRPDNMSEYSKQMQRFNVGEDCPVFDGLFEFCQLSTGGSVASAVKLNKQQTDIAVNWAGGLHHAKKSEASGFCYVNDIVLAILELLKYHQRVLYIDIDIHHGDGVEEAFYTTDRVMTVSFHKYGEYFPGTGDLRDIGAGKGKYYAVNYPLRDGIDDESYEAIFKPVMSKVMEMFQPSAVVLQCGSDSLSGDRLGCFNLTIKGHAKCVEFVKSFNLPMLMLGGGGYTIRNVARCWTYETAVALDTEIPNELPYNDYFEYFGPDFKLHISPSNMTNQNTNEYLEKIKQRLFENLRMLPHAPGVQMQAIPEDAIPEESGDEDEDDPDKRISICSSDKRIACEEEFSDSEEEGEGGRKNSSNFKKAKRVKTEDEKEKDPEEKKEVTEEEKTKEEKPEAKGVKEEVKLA

As for `Cc1ccc(-c2nc(CNc3ccc(C(=O)NO)cc3)n(-c3ccccc3)n2)s1`, the inhibition was 79.7% in [1] and 30.1% against Histone deacetylase 1 [12]. Besides, the Activity in the series with MGC-803 [2] is 45.65%; in [3] it was “Non-Toxic”; in the series with MGC-803 [4], “Dose-Dependent Effect”; in series [5], “Non-Toxic”; in the series with MGC-803 [6], “Dose-Dependent Effect”; in the series on MGC-803 [7] it was 2.21%. Moreover, the Activity result is reported as “Non-Toxic” in series [8]; “Non-Toxic” in series [13]; 1.96% in the series with MGC-803 [14]; 15.5% in the series with MGC-803 [15]; “Non-Toxic” in [18]. Further, the viability at 8 µM in the series with MGC-803 [9] amounted to 43.6%. Also, the result in [10] was Active. The IC50 is 0.0306 µM in series [11], 8.45 µM with MGC-803 [16] and 3.94 µM on Histone deacetylase 1 [17].
